Assay results collected from several papers.
Protocols differ between the studies behind these lines.

SMILES	system	setting	clearance [mL/min/kg]
COc1cc(OC)c2nccc(N3CCc4c(cc(Cn5ccnc5)cc4-c4cn(C)nc4C(F)(F)F)C3=O)c2c1	male CD-1 mouse, plasma	intravenous, 3 mg/kg	63
CC(C)(C)c1ccc(O)c(CN(Cc2cc(C(C)(C)C)ccc2O)C2CCC(NC(N)=O)CC2)c1 (stereo not shown)	male C57BL/6 mouse, plasma	intraperitoneal, 10 mg/kg, single dose	17
Cc1ccc2cncc(N3CCc4c(cc(Cn5ccnc5)cc4-c4cn(C)nc4C(F)(F)F)C3=O)c2c1	male CD-1 mouse, plasma	intravenous, 3 mg/kg	16
CCO[C@H]1CCN(Cc2c(OC)cc(C)c3[nH]ccc23)[C@H](c2ccc(C(=O)O)cc2)C1	C57BL/6 mouse, plasma	intravenous, 1 mg/kg	16
Cc1noc(C)c1-c1ccc2nc(N3CCN(CCN(C)C)CC3)nc(N3CCOC[C@@H]3c3ccccc3)c2c1	CD-1 mouse, plasma	intravenous, 2 mg/kg	62.3
C=C(C[C@H](N)C(=O)O)C(=O)NCc1ccc(F)cc1	male CD-1 mouse, plasma	intravenous, 2.5 mg/kg	29.4
NCC1CCN(c2nc(-c3ccncc3)nc3sc4c(c23)CCCC4)CC1	female CD-1 mouse, plasma	intravenous, 10 mg/kg	38
Cc1c(Br)cc(NC(=O)C(c2ccccc2)S(=O)(=O)O)cc1Br (stereo not shown)	CD-1 mouse, blood	intravenous, 2 mg/kg	34.9
CNCCN(C)c1cc(C#N)cc(CCc2cc(C)cc(N)n2)c1	male BALB/c mouse, plasma	intravenous, 2 mg/kg	184
COc1cc(C(=O)N2CCC(N3CCN(C)CC3)CC2)ccc1Nc1ncc2c(n1)N(C)c1ccccc1C(=O)N2C	mouse, plasma	intravenous, 1 mg/kg	5.6
Cc1c(Br)cc(NC(=O)CS(=O)(=O)O)cc1Br	CD-1 mouse, blood	intravenous, 2 mg/kg	21.8
CCNc1nc2c(c(N3CC(=O)Nc4cc(OC)ccc43)n1)CCC2	female C57BL/6 mouse, plasma	intravenous, 4 mg/kg, single dose	108
O=C(Nc1ccc(Cl)c(Cl)c1)c1ccc(N2CCNCC2)c([N+](=O)[O-])c1	male mouse, plasma	oral, 10 mg/kg	53.5
Cc1noc(C)c1-c1ccc2nc(-c3cnn(CC(C)(C)O)c3)nc(N3CCNC[C@@H]3c3ccccc3)c2c1	CD-1 mouse, plasma	intravenous, 2 mg/kg	272
CC[C@H](C)[C@@H]1NC(=O)[C@@](C)(NC(=O)[C@H](CCCNC(=N)N)NC(=O)[C@H](CC(C)C)NC(=O)[C@@H](NC(=O)[C@H](CCC(N)=O)NC(=O)[C@H](CC(C)C)NC(C)=O)[C@@H](C)O)CCCC=CCCC[C@@](C)(C(=O)N[C@@H](CC(C)C)C(=O)N[C@@H](Cc2ccc3ccccc3c2)C(N)=O)NC(=O)[C@H](CCCNC(=N)N)NC(=O)[C@H](CCC(N)=O)NC1=O	male BALB/c mouse, plasma	intravenous, 15 mg/kg	0.96
CC(F)(F)CN1Cc2cc(C(F)(F)F)ncc2C2=CN=C(NCc3c(F)ccc4c3CCO4)N3C=NC(C1=O)C23 (stereo not shown)	male CD-1 mouse, plasma	intravenous, 2 mg/kg	0.39
CCc1cc(OC)c2nccc(N3CCc4c(cc(Cn5ccnc5)cc4-c4cn(C)nc4C(F)(F)F)C3=O)c2c1	male CD-1 mouse, plasma	intravenous, 3 mg/kg	16
COc1nc(-c2cc(C)c(N[C@@H](C)c3ccc(F)cc3)nn2)ccc1-n1cnc(C)c1	male CD-1 mouse, plasma	intravenous, 1 mg/kg, single dose	3.9
CC(C)N1Cc2cc(C(F)(F)F)ncc2C2=CN=C(NCc3c(F)ccc4c3CCO4)N3C=NC(C1=O)C23 (stereo not shown)	male CD-1 mouse, plasma	intravenous, 2 mg/kg	1.71
